Activity calls are given as the source filed them. The rule behind the calls is not given here.
Experiments:
Chlamydia trachomatis [1] = assay: Antichlamydial activity against Chlamydia trachomatis L2 serovar VR-902B infected in human HeLa cells assessed as growth inhibition at 50 uM after 24 to 48 hrs by microscopic analysis; assay type: functional
Chlamydia pneumoniae = assay: Antichlamydial activity against Chlamydia pneumoniae T45 infected in human HeLa cells assessed as growth inhibition at 50 uM after 24 to 48 hrs by microscopic analysis; assay type: functional
[2] = system: Yersinia pseudotuberculosis; assay: Inhibition of type 3 secretion system in Yersinia pseudotuberculosis by yopE luciferase reporter gene assay
Outline: (§1)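 T3S inhibition in bacterial cultures measured with a yopE luciferase reporter gene. Compound used in two-fold dilutions from 100 to 12,5 at 1% final DMSO. Result given as percent inhibition relative to 1% DMSO-treated controls.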

[3] = Aqueous solubility of the compound; assay type: physicochemical; conditions: buffer
[4] = system: Yersinia pseudotuberculosis; assay: Antimicrobial activity against Yersinia pseudotuberculosis after 20 hrs; assay type: functional
Outline: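 Overnight culture diluted into Mueller Hinton broth containing compound at 100, 50, 25 or 12, incubated 37 °C for 20 h; bacterial growth scored by visual inspection to give minimum inhibitory concentration.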

[5] = Cytotoxicity against human HeLa cells assessed as cell viability at 50 uM after 48 hrs by resazurin based fluorescence assay; conditions: read-out: Activity
[6] = system: Yersinia pseudotuberculosis; assay: Inhibition of phosphatase activity of secreted YopH in Yersinia pseudotuberculosis at 12 to 100 uM by orthogonal assay
Outline: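 Orthogonal test of T3S inhibition in bacterial cultures that reads the phosphatase activity of secreted YopH effector protein. Compound used in two-fold dilutions from 100 to 12,5 at 1% final DMSO. Result given as percent inhibition relative to 1% DMSO-treated controls.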

Chlamydia trachomatis [7] = assay: Antichlamydial activity against Chlamydia trachomatis L2 serovar VR-902B infected in human HeLa cells assessed as growth inhibition at 50 uM after 24 to 48 hrs by microscopic analysis in presence of iron sulfate; assay type: functional, organism-based
[8] = system: Yersinia pseudotuberculosis; assay: Inhibition of type 3 secretion system in Yersinia pseudotuberculosis at 100 uM by yopE luciferase reporter gene assay; outline: as §1

| Compound | inhibition at 50 µM (Chlamydia trachomatis [1]) [%] | inhibition at 50 µM (Chlamydia pneumoniae) [%] | inhibition [2] | solubility [3] | MIC [4] [µM] | viability at 48 h, 50 µM [5] [%] | inhibition (Chlamydia pneumoniae) | inhibition [6] | growth inhibition (GI) (Chlamydia trachomatis [7]) | inhibition [8] | inhibition (Chlamydia trachomatis [1]) |
| --- | --- | --- | --- | --- | --- | --- | --- | --- | --- | --- | --- |
| CCN(CC)c1ccc(/C=N/NC(=O)c2ccc(/C=C/C(=O)Nc3ccc(S(=O)(=O)Nc4cc(C)on4)cc3)cc2)c(O)c1 | 28 | 22.4 | Dose-dependent effect | Insoluble | > 100 | – | – | – | – | – | – |
| Cc1cc(NS(=O)(=O)c2ccc(NC(=O)NC3CCCCC3)cc2)no1 | 14.8 | – | – | – | > 100 | > 70 | inactive | – | – | – | – |
| Cc1cc(NS(=O)(=O)c2ccc(NC(=O)/C=C/c3ccc(C(=O)N/N=C/c4cc(Cl)cc(Cl)c4O)cc3)cc2)no1 | 14.6 | – | Dose-dependent effect | – | > 100 | > 70 | inactive | – | – | – | – |
| Cc1cc(NS(=O)(=O)c2ccc(NC(=O)/C=C/c3ccc(C(=O)N/N=C/c4cc(Br)ccc4O)cc3)cc2)no1 | 21.5 | – | Dose-dependent effect | – | > 100 | > 70 | inactive | – | – | – | – |
| Cc1cc(NS(=O)(=O)c2ccc(NC(=O)Nc3ccc(O)cc3)cc2)no1 | 9.6 | – | – | – | > 100 | > 70 | inactive | – | – | – | – |
| Cc1cc(NS(=O)(=O)c2ccc(C(=O)N/N=C/c3ccc(O)cc3O)cc2)no1 | 47.4 | – | Dose-dependent effect | – | > 100 | > 70 | inactive | – | – | – | – |
| Cc1cc(NS(=O)(=O)c2ccc(NC(=O)c3sc4cc(Cl)ccc4c3Cl)cc2)no1 | – | – | – | – | – | – | – | inactive | Active | inactive | – |
| Cc1cc(NS(=O)(=O)c2ccc(NC(=O)NCc3ccccc3)cc2)no1 | 18.5 | – | – | – | > 100 | > 70 | inactive | – | – | – | – |
| Cc1cc(NS(=O)(=O)c2ccc(NC(=S)Nc3ccc(O)cc3)cc2)no1 | – | 60.8 | – | – | > 100 | > 70 | – | – | – | – | inactive |
| Cc1cc(NS(=O)(=O)c2ccc(C(=O)N/N=C/c3cc(Cl)cc(Cl)c3O)cc2)no1 | 24.2 | – | Dose-dependent effect | – | > 100 | > 70 | inactive | – | – | – | – |
| Cc1cc(NS(=O)(=O)c2ccc(NC(=O)NCc3ccccc3O)cc2)no1 | – | – | – | – | > 100 | > 70 | inactive | – | – | – | inactive |
| CCN(CC)c1ccc(/C=N/NC(=O)c2ccc(S(=O)(=O)Nc3cc(C)on3)cc2)c(O)c1 | 83 | 100 | Dose-dependent effect | – | > 100 | > 70 | – | – | inactive | – | – |
| Cc1cc(NS(=O)(=O)c2ccc(NC(=S)NC3CCCCC3)cc2)no1 | 26.9 | – | – | – | > 100 | > 70 | inactive | – | – | – | – |
| Cc1cc(NS(=O)(=O)c2ccc(NC(=O)/C=C/c3ccc(C(=O)N/N=C/c4cccc(F)c4O)cc3)cc2)no1 | 33.4 | – | Dose-dependent effect | – | > 100 | > 70 | inactive | – | – | – | – |
| Cc1cc(NS(=O)(=O)c2ccc(NC(=S)NCc3ccccc3O)cc2)no1 | – | – | – | – | > 100 | > 70 | inactive | – | – | – | inactive |
| Cc1cc(NS(=O)(=O)c2ccc(C(=O)N/N=C/c3cc(Br)cc(Br)c3O)cc2)no1 | 65.2 | 99.4 | Dose-dependent effect | – | > 100 | > 70 | – | – | inactive | Active | – |
| Cc1cc(NS(=O)(=O)c2ccc(NC(S)=NCc3ccccc3)cc2)no1 | 26.9 | – | – | – | > 100 | > 70 | inactive | – | – | – | – |

From ChEMBL document CHEMBL3612039, “Design, synthesis and evaluation of novel polypharmacological antichlamydial agents” (Eur J Med Chem, 2015)
